This is an account of results in BindingDB's records for doi:10.1021/jm3006355 (Bar-Ilan University, 2012).

Each structure is given as a SMILES string.

The test has as its target P2Y purinoceptor 1 (Meleagris gallopavo, UniProt P49652). Briefly: Agonist activity at turkey P2Y1R expressed in 1321N1 cells assessed as increase in intracellular calcium concentration by spectrofluorimetry. In a few lines:
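Cell suspensions were treated with nucleotide at various concentrations at 37 °C in 10 mM Hepes-buffered saline pH 7.4 with 1 mM CaCl2 and 1 mM MgCl2. Maximal [Ca2+]i rise was read by dual-excitation spectrofluorometry and fitted to give EC50. Three experiments on separate days.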
On the technique in general: A change in cytosolic calcium serves as a functional read-out for many receptors and channels.

Sequence of P2Y purinoceptor 1 (P49652 whole entry): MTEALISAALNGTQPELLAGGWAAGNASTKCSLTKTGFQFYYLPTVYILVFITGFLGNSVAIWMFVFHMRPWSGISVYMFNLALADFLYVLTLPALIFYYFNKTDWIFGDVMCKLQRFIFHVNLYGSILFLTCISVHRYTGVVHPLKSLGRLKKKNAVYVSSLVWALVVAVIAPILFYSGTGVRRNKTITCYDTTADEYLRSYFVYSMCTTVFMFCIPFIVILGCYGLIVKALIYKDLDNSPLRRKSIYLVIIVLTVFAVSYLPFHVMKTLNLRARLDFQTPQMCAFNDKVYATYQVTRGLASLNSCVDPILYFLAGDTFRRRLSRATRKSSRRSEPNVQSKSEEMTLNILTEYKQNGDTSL

Turning to `B[P@@](=O)(OC[C@H]1O[C@@H](n2cnc3c(N)nc(SC)nc32)[C@H](O)[C@@H]1O)OP(=O)(O)O`, the EC50 (usually the midpoint of the concentration-response curve) turned out to be 34 nM.
